From ChEMBL document CHEMBL1126703, “Synthesis of 2'-deoxyuridine and 5-fluoro-2'-deoxyuridine derivatives and evaluation in antibody targeting studies” (J Med Chem, 1993)
In brackets after ≈: the same amount, converted by molar mass. Several values for one entry are separate records, joined by “and”; a condition that tells them apart may be missing. Identical values can stand only once.

Legend:
Assay type in all cases: functional, cell-based
Settings in all cases: Homo sapiens
[1] = test system: C170; experiment: Tested for cytotoxicity against C170 colorectal carcinoma cell line by [75Se]selenomethionine uptake assay, in vitro
[2] = test system: 791T cell line; experiment: Tested for cytotoxicity against antigen positive 791T osteosarcoma cells […]
Outline: (§1)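 Cytotoxicity was measured as inhibition of [75Se]selenomethionine uptake in a microplate assay, with cells incubated continuously with drug or conjugate. Antigen-positive 791T osteosarcoma cells carry about 6 × 10⁵ antigens/cell; T-24 bladder carcinoma cells carry about 3–5% of that level. Both lines were grown as monolayers in Eagle's MEM with 10% newborn calf serum and passaged using trypsin (0.25%)/EDTA (0.5%).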

[3] = test system: T-24; experiment: Tested for cytotoxicity against antigen negative T-24 bladder carcinoma cells having only 3-5% antigen expression; outline: as §1
[4] = test system: 791T cell line; experiment: Tested for cytotoxicity against antigen positive 791T osteosarcoma cells […]; <20% inhibition achieved; outline: as §1
[5] = test system: T-24; experiment: Tested for cytotoxicity against antigen negative T-24 bladder carcinoma cells having only 3-5% antigen expression; <20% inhibition achieved; outline: as §1
[6] = test system: 791T cell line; experiment: Tested for cytotoxicity against antigen positive 791T osteosarcoma cells of conjugate AH1.11 (Type H3: MSR-28); <20% inhibition achieved; outline: as §1
[7] = test system: 791T cell line; experiment: Tested for cytotoxicity against antigen positive 791T osteosarcoma cells of conjugate H1.11 (Type H3: MSR-28); <20% inhibition achieved; outline: as §1
[8] = test system: T-24; experiment: Tested for cytotoxicity against antigen negative T-24 bladder carcinoma cells of conjugate AH1.11 (Type H3: MSR-28); 20%-40% inhibition achieved; outline: as §1
[9] = test system: T-24; experiment: Tested for cytotoxicity against antigen negative T-24 bladder carcinoma cells of conjugate H1.11 (Type H3: MSR-28); <20% inhibition achieved; outline: as §1
[10] = test system: 791T cell line; experiment: Tested for cytotoxicity against antigen positive 791T osteosarcoma cells of conjugate AH1.11 (Type H1: MSR-33); outline: as §1
[11] = test system: 791T cell line; experiment: Tested for cytotoxicity against antigen positive 791T osteosarcoma cells of conjugate H1.11 (Type H1: MSR-33); outline: as §1
[12] = test system: T-24; experiment: Tested for cytotoxicity against antigen negative T-24 bladder carcinoma cells of conjugate AH1.11 (Type H1: MSR-33); outline: as §1
[13] = test system: T-24; experiment: Tested for cytotoxicity against antigen negative T-24 bladder carcinoma cells of conjugate H1.11 (Type H1: MSR-33); outline: as §1
[14] = test system: 791T cell line; experiment: Tested for cytotoxicity against antigen positive 791T osteosarcoma cells […] (49% inhibition achieved at 100 micro g/mL)
[15] = test system: 791T cell line; experiment: Tested for cytotoxicity against antigen positive 791T osteosarcoma cells of conjugate AH1.11 (Type H2: MSR-26); outline: as §1
[16] = test system: 791T cell line; experiment: Tested for cytotoxicity against antigen positive 791T osteosarcoma cells of conjugate H1.11 (Type H2: MSR-26); outline: as §1
[17] = test system: 791T cell line; experiment: Tested for cytotoxicity against antigen positive 791T osteosarcoma cells of conjugate H1.11 (Type H2: MSR-26) (less than 20% inhibition achieved); outline: as §1
[18] = test system: T-24; experiment: Tested for cytotoxicity against antigen negative T-24 bladder carcinoma cells of conjugate AH1.11 (Type H2: MSR-26); outline: as §1
[19] = test system: T-24; experiment: Tested for cytotoxicity against antigen negative T-24 bladder carcinoma cells of conjugate H1.11 (Type H2: MSR-26); outline: as §1

Structure (SMILES)	IC50 [1]	IC50 [2]	IC50 [3]	also measured
O=C(O)[C@H]1O[C@@H](n2cc(F)c(=O)[nH]c2=O)C[C@@H]1O	10 µg/mL and 41 µM	–	–	–
NC[C@H]1O[C@@H](n2cc(F)c(=O)[nH]c2=O)C[C@@H]1O	26 µg/mL and 107 µM	–	–	–
O=c1[nH]c(=O)n([C@H]2C[C@H](O)[C@@H](CO)O2)cc1F [FLOXURIDINE]	0.1 µg/mL and 400 nM	0.8 µg/mL and 3.2 µM	1 µg/mL and 4.1 µM	–
CCOC(=O)c1ccc(NC(=O)[C@H]2O[C@@H](n3cc(F)c(=O)[nH]c3=O)C[C@@H]2O)cc1	–	–	–	IC50 [4]: > 100 µg/mL and > 300 µM; IC50 [5]: > 100 µg/mL and > 300 µM
CCCCNC(=O)/C=C/C(=O)NC[C@H]1O[C@@H](n2cc(F)c(=O)[nH]c2=O)C[C@@H]1O	–	> 100 µg/mL and > 300 µM	> 100 µg/mL and > 300 µM	–
O=C(O)c1ccc(NC(=O)[C@H]2O[C@@H](n3cc(F)c(=O)[nH]c3=O)C[C@@H]2O)cc1	–	–	100 µg/mL and 263 µM	IC50 [4]: > 100 µg/mL and > 300 µM; IC50 [6]: > 1 µg/mL and > 2.6 µM; IC50 [7]: > 3 µg/mL and > 7.9 µM; IC50 [8]: > 1 µg/mL and > 2.6 µM; IC50 [9]: > 3 µg/mL and > 7.9 µM
O=c1[nH]cc(F)c(=O)[nH]1 [FLUOROURACIL]	0.3 µg/mL and 2 µM	0.7 µg/mL and 5.5 µM	0.5 µg/mL and 4.1 µM	–
O=C(O)CCC(=O)NC[C@H]1O[C@@H](n2cc(F)c(=O)[nH]c2=O)C[C@@H]1O	–	> 100 µg/mL and > 290 µM	21 µg/mL and 62 µM	IC50 [10]: 0.4 µg/mL and 1.1 µM; IC50 [11]: 7.1 µg/mL and 20.6 µM; IC50 [12]: 0.4 µg/mL and 1.1 µM; IC50 [13]: 5.7 µg/mL and 16.6 µM
CCOC(=O)CCC(=O)NC[C@H]1O[C@@H](n2cc(F)c(=O)[nH]c2=O)C[C@@H]1O	–	> 100 µg/mL and > 280 µM	> 100 µg/mL and > 280 µM	–
O=C(O)/C=C/C(=O)NC[C@H]1O[C@@H](n2cc(F)c(=O)[nH]c2=O)C[C@@H]1O	–	110 µg/mL (≈ 320 µM)	79 µg/mL and 231 µM	IC50 [14]: 320 µM; IC50 [15]: > 0.5 µg/mL and > 1.5 µM; IC50 [16]: > 30 µM; IC50 [17]: > 10 µg/mL; IC50 [18]: > 0.5 µg/mL and > 1.5 µM; IC50 [19]: > 10 µg/mL and > 30 µM
